Test results published in ChEMBL document CHEMBL3407479, “Structure-activity relationship for the oxadiazole class of antibiotics” (J Med Chem, 2015).
In brackets after ≈: the same amount, converted by molar mass. Activity calls are given as the source filed them. The calls are words filed in the database; no cut-off is given here.

What was measured:
[1] = tested on: Staphylococcus aureus; assay: Antibacterial activity against vancomycin/methicillin-resistant Staphylococcus aureus VRS1 clinical isolate after 16 to 20 hrs by broth microdilution method; assay type: functional
[2] = Clearance in ICR mouse at 20 mg/kg, iv; assay type: ADME, organism-based; set-up: dose 20 mg/kg, route intravenous; conditions: in vivo
[3] = Terminal half life in ICR mouse at 20 mg/kg, iv; assay type: ADME, organism-based; set-up: dose 20 mg/kg, route intravenous; conditions: in vivo, read-out: beta t1/2 (converted)
[4] = tested on: Mus musculus; assay: AUC (0 to 24 hrs) in ICR mouse at 20 mg/kg, po; assay type: ADME, organism-based, Plasma; set-up: time < 24 hr, dose 20 mg/kg, route oral; conditions: in vivo
[5] = tested on: Staphylococcus aureus; assay: Antibacterial activity against methicillin-resistant Staphylococcus aureus ATCC 27660 in ICR mouse peritonitis infection model assessed as survival rate at 20 mg/kg, iv administered at 0.5 and 7.5 hrs post infection measured for 48 hrs; assay type: functional, organism-based; set-up: dose 20 mg/kg
Method in brief: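 Female ICR mice, 6–8 weeks, ~20 g, n = 6 per group. Bacteria at 10^8 cfu/mL mixed 1:1 with 10% mucin just before use; 0.5 mL given ip (final 5×10^7 cfu/mL, 5% mucin). Compound at 20 mg/kg iv by tail vein, twice, at 30 min and 7.5 h post-infection. […] Survivors counted at 48 h.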

[6] = tested on: Bacillus cereus; assay: Antibacterial activity against Bacillus cereus ATCC 13061 after 16 to 20 hrs by broth microdilution method; assay type: functional
[7] = tested on: Mus musculus; assay: AUC (0 to 24 hrs) in ICR mouse at 20 mg/kg, iv; assay type: ADME, organism-based, Plasma; set-up: time < 24 hr, dose 20 mg/kg, route intravenous; conditions: in vivo
[8] = Plasma protein binding in human at 10 uM after 6 hrs by equilibrium dialysis assay; assay type: ADME, cell-free
[9] = tested on: HepG2; assay: Cytotoxicity against human HepG2 cells assessed as cell viability after 16 hrs by XTT assay; assay type: cell-based; conditions: HepG2, 16 h
Method in brief: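 HepG2 cells were run in triplicate in an XTT viability assay. IC50 was derived from the concentration–response data.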

[10] = Primary phase half life in ICR mouse at 20 mg/kg, iv; assay type: ADME, organism-based; set-up: dose 20 mg/kg, route intravenous; conditions: in vivo, read-out: alphat1/2
[11] = tested on: Enterococcus faecium; assay: Ratio of MBC to MIC for Enterococcus faecium NCTC 7171; assay type: functional
[12] = Elimination half life in ICR mouse at 20 mg/kg, po; assay type: ADME, organism-based; set-up: dose 20 mg/kg, route oral; conditions: in vivo, read-out: beta t1/2 (converted)
[13] = tested on: Enterococcus faecium; assay: Antibacterial activity against Enterococcus faecium NCTC 7171 after 16 to 20 hrs by broth microdilution method; assay type: functional
[14] = tested on: Staphylococcus aureus; assay: Antibacterial activity against methicillin-resistant Staphylococcus aureus ATCC 27660 in po dosed ICR mouse peritonitis infection model assessed as survival rate administered at 0.5 and 7.5 hrs post infection; assay type: functional; conditions: ATCC 27660, po
[15] = tested on: Streptococcus pyogenes; assay: Antibacterial activity against Streptococcus pyogenes ATCC 49399 after 16 to 20 hrs by broth microdilution method; assay type: functional
[16] = tested on: Staphylococcus aureus; assay: Antibacterial activity against methicillin-resistant Staphylococcus aureus ATCC 27660 in po dosed ICR mouse peritonitis infection model assessed as survival rate administered at 1 hr post infection; assay type: functional; conditions: ATCC 27660, po
Method in brief: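 Female ICR mice, 6–8 weeks, given 0.5 mL ip of S. aureus (final 5×10^7 cfu/mL in 5% mucin). Six mice per dose level; a single oral dose at 1 h post-infection.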

[17] = Distribution phase half life in ICR mouse at 20 mg/kg, po; assay type: ADME, organism-based; set-up: dose 20 mg/kg, route oral; conditions: in vivo, read-out: alphat1/2 (converted)
[18] = AUC (0 to infinity) in ICR mouse at 20 mg/kg, iv; assay type: ADME, organism-based; set-up: time infinity, dose 20 mg/kg, route intravenous; conditions: plasma
[19] = Tmax in ICR mouse at 20 mg/kg, po; assay type: ADME, organism-based; set-up: dose 20 mg/kg, route oral; conditions: in vivo
[20] = tested on: Staphylococcus epidermidis; assay: Antibacterial activity against Staphylococcus epidermidis ATCC 35547 after 16 to 20 hrs by broth microdilution method; assay type: functional
[21] = AUC (0 to infinity) in ICR mouse at 20 mg/kg, po; assay type: ADME, organism-based; set-up: time infinity, dose 20 mg/kg, route oral; conditions: plasma
[22] = tested on: Staphylococcus haemolyticus; assay: Antibacterial activity against Staphylococcus haemolyticus ATCC 29970 after 16 to 20 hrs by broth microdilution method; assay type: functional
[23] = Volume of distribution in ICR mouse at 20 mg/kg, iv; assay type: ADME, organism-based; set-up: dose 20 mg/kg, route intravenous; conditions: in vivo
[24] = tested on: Enterococcus faecalis; assay: Antibacterial activity against vancomycin-resistant Enterococcus faecalis 99 clinical isolate after 16 to 20 hrs by broth microdilution method; assay type: functional
[25] = tested on: Staphylococcus aureus; assay: Antibacterial activity against methicillin-sensitive Staphylococcus aureus ATCC 29213 after 16 to 20 hrs by broth microdilution method; assay type: functional
[26] = Cmax in ICR mouse at 20 mg/kg, po; assay type: ADME, organism-based; set-up: dose 20 mg/kg, route oral; conditions: in vivo
[27] = tested on: Streptococcus oralis; assay: Antibacterial activity against Streptococcus oralis ATCC 9811 after 16 to 20 hrs by broth microdilution method; assay type: functional
[28] = tested on: Staphylococcus aureus; assay: Antibacterial activity against methicillin-resistant Staphylococcus aureus ATCC 27660 in iv dosed ICR mouse peritonitis infection model assessed as survival rate administered at 0.5 and 7.5 hrs post infection; assay type: functional; conditions: ATCC 27660, iv
[29] = tested on: Staphylococcus aureus; assay: Bactericidal activity against methicillin-sensitive Staphylococcus aureus ATCC 29213 after 48 hrs; assay type: functional; conditions: ATCC 29213, 48 h

FC(F)(F)c1ccc(Oc2ccc(-c3noc(-c4ccc5[nH]ccc5c4)n3)cc2)cc1
MIC [1]: 1 µg/mL (≈ 2.37 µM) | clearance [2]: 5.68 mL/min/kg | half-life [3]: 9.6 h | AUC [4]: 3060 µg·min/mL | Activity [5]: Active | MIC [6]: 16 µg/mL (≈ 38 µM) | AUC [7]: 3140 µg·min/mL | PPB [8]: 98.2% | IC50 [9]: 75.7 µg/mL (≈ 180 µM) | half-life [10]: 32.4 s | Ratio [11]: 2 | half-life [12]: 18.6 h | MIC [13]: 2 µg/mL (≈ 4.75 µM) | ED50 [14]: 1.7 mg/kg | MIC [15]: 64 µg/mL (≈ 152 µM) | ED50 [16]: 3.1 mg/kg | half-life [17]: 15.9 h | AUC(0-inf) [18]: 58700 ng·h/mL | Tmax [19]: 6 h | MIC [20]: 4 µg/mL (≈ 9.49 µM) | AUC(0-inf) [21]: 67700 ng·h/mL | MIC [22]: 8 µg/mL (≈ 19 µM) | Vd [23]: 4.73 L/kg | MIC [24]: 16 µg/mL (≈ 38 µM) | MIC [25]: 2 µg/mL (≈ 4.75 µM) | Cmax [26]: 2340 ng/mL | MIC [27]: 128 µg/mL (≈ 304 µM) | ED50 [28]: 7.6 mg/kg | MBC [29]: 2 µg/mL (≈ 4.75 µM)
